Laboratory results reported in ChEMBL document CHEMBL3621107, “Ring fusion strategy for synthesis and lead optimization of sulfur-substituted anthra[1,2-c][1,2,5]thiadiazole-6,11-dione derivatives as promising scaffold of antitumor agents” (Eur J Med Chem, 2015).

How the values were obtained:
Type in all cases: functional
[1] = tested on: MDA-MB-231; test: Cytotoxicity against human MDA-MB-231 cells assessed as cell growth at 10 uM after 48 hrs by SRB assay relative to control; details: MDA-MB-231, 48 h, read-out: Activity
Method in brief: (§1)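 First-stage NCI DTP one-dose screen against the 60 human tumour cell line panel. Compounds were tested at a single 10 μM level, and results are given as growth percentage.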

[2] = tested on: COLO 205; test: Cytotoxicity against human COLO205 cells assessed as cell growth at 10 uM after 48 hrs by SRB assay relative to control; details: COLO 205, 48 h, read-out: Activity
Method in brief: (§2)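 First-stage NCI-60 screen by the NCI Developmental Therapeutics Program. Each compound was tested once at a single concentration of 10 μM against the 60-cell-line panel. Growth percentage was reported for each cell line.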

[3] = tested on: RXF 393; test: Cytotoxicity against human RXF393 cells assessed as cell growth at 10 uM after 48 hrs by SRB assay relative to control; details: RXF 393, 48 h, read-out: Activity; method in brief: as §1
[4] = tested on: NCI-H226; test: Cytotoxicity against human NCI-H226 cells assessed as cell growth at 10 uM after 48 hrs by SRB assay relative to control; details: NCI-H226, 48 h, read-out: Activity; method in brief: as §1
[5] = tested on: K562; test: Cytotoxicity against human K562 cells assessed as cell growth at 10 uM after 48 hrs by SRB assay relative to control; details: K562, 48 h, read-out: Activity; method in brief: as §2
[6] = tested on: SK-OV-3; test: Cytotoxicity against human SKOV3 cells assessed as cell growth at 10 uM after 48 hrs by SRB assay relative to control; details: SK-OV-3, 48 h, read-out: Activity; method in brief: as §1
[7] = tested on: LOX IMVI; test: Cytotoxicity against human LOXIMVI cells assessed as cell growth at 10 uM after 48 hrs by SRB assay relative to control; details: read-out: Activity; method in brief: as §2
[8] = tested on: T47D; test: Cytotoxicity against human T47D cells assessed as cell growth at 10 uM after 48 hrs by SRB assay relative to control; details: read-out: Activity
Method in brief: (§3)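 NCI-60 one-dose screen run by NCI DTP: each cell line exposed to a single 10 µM dose, and percentage growth recorded against untreated growth.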

[9] = tested on: TK-10; test: Cytotoxicity against human TK10 cells assessed as cell growth at 10 uM after 48 hrs by SRB assay relative to control; details: TK-10, 48 h, read-out: Activity; method in brief: as §3
[10] = tested on: SF-268; test: Cytotoxicity against human SF268 cells assessed as cell growth at 10 uM after 48 hrs by SRB assay relative to control; details: SF-268, 48 h, read-out: Activity; method in brief: as §1
[11] = tested on: DU-145; test: Cytotoxicity against human DU145 cells assessed as cell growth at 10 uM after 48 hrs by SRB assay relative to control; details: DU-145, 48 h, read-out: Activity; method in brief: as §2
[12] = tested on: NCI-H522; test: Cytotoxicity against human NCI-H522 cells assessed as cell growth at 10 uM after 48 hrs by SRB assay relative to control; details: NCI-H522, 48 h, read-out: Activity; method in brief: as §1
[13] = tested on: HCT-116; test: Cytotoxicity against human HCT116 cells assessed as cell growth at 10 uM after 48 hrs by SRB assay relative to control; details: HCT-116, 48 h, read-out: Activity; method in brief: as §2
[14] = Cytotoxicity against human Hs578T cells assessed as cell growth at 10 uM after 48 hrs by SRB assay relative to control; details: Hs-578T, read-out: Activity; method in brief: as §2
[15] = tested on: M14; test: Cytotoxicity against human M14 cells assessed as cell growth at 10 uM after 48 hrs by SRB assay relative to control; details: M14, 48 h, read-out: Activity; method in brief: as §2
[16] = tested on: NCI-H460; test: Cytotoxicity against human NCI-H460 cells assessed as cell growth at 10 uM after 48 hrs by SRB assay relative to control; details: NCI-H460, 48 h, read-out: Activity; method in brief: as §1
[17] = tested on: UACC-257; test: Cytotoxicity against human UACC257 cells assessed as cell growth at 10 uM after 48 hrs by SRB assay relative to control; details: UACC-257, 48 h, read-out: Activity; method in brief: as §3
[18] = tested on: SNB-75; test: Cytotoxicity against human SNB75 cells assessed as cell growth at 10 uM after 48 hrs by SRB assay relative to control; details: SNB-75, 48 h, read-out: Activity; method in brief: as §3
[19] = tested on: OVCAR-8; test: Cytotoxicity against human OVCAR8 cells assessed as cell growth at 10 uM after 48 hrs by SRB assay relative to control; details: OVCAR-8, 48 h, read-out: Activity; method in brief: as §1
[20] = tested on: OVCAR-3; test: Cytotoxicity against human OVCAR3 cells assessed as cell growth at 10 uM after 48 hrs by SRB assay relative to control; details: OVCAR-3, 48 h, read-out: Activity; method in brief: as §1
[21] = tested on: A549; test: Cytotoxicity against human A549 cells assessed as cell growth at 10 uM after 48 hrs by SRB assay relative to control; details: A549, 48 h, read-out: Activity; method in brief: as §2
[22] = tested on: SK-MEL-2; test: Cytotoxicity against human SK-MEL-2 cells assessed as cell growth at 10 uM after 48 hrs by SRB assay relative to control; details: SK-MEL-2, 48 h, read-out: Activity; method in brief: as §1
[23] = tested on: UO-31; test: Cytotoxicity against human UO31 cells assessed as cell growth at 10 uM after 48 hrs by SRB assay relative to control; details: UO-31, 48 h, read-out: Activity; method in brief: as §3
[24] = tested on: HCT-15; test: Cytotoxicity against human HCT15 cells assessed as cell growth at 10 uM after 48 hrs by SRB assay relative to control; details: HCT-15, 48 h, read-out: Activity; method in brief: as §2
[25] = tested on: HOP-92; test: Cytotoxicity against human HOP92 cells assessed as cell growth at 10 uM after 48 hrs by SRB assay relative to control; details: HOP-92, 48 h, read-out: Activity; method in brief: as §2
[26] = tested on: NCI-H23; test: Cytotoxicity against human NCI-H23 cells assessed as cell growth at 10 uM after 48 hrs by SRB assay relative to control; details: NCI-H23, 48 h, read-out: Activity; method in brief: as §1
[27] = tested on: A498; test: Cytotoxicity against human A498 cells assessed as cell growth at 10 uM after 48 hrs by SRB assay relative to control; details: A498, 48 h, read-out: Activity; method in brief: as §2
[28] = tested on: MDA-MB-435; test: Cytotoxicity against human MDA-MB-435 cells assessed as cell growth at 10 uM after 48 hrs by SRB assay relative to control; details: MDA-MB-435, 48 h, read-out: Activity; method in brief: as §1
[29] = tested on: SF-539; test: Cytotoxicity against human SF539 cells assessed as cell growth at 10 uM after 48 hrs by SRB assay relative to control; details: SF-539, 48 h, read-out: Activity; method in brief: as §1
[30] = tested on: SK-MEL-5; test: Cytotoxicity against human SK-MEL-5 cells assessed as cell growth at 10 uM after 48 hrs by SRB assay relative to control; details: SK-MEL-5, 48 h, read-out: Activity; method in brief: as §1
[31] = tested on: ACHN; test: Cytotoxicity against human ACHN cells assessed as cell growth at 10 uM after 48 hrs by SRB assay relative to control; details: read-out: Activity; method in brief: as §2

Work on `Cc1ccc(Sc2cc3c(c4nsnc24)C(=O)c2ccccc2C3=O)c(C)c1` yielded a growth at 10 µM [1] of 92.3%, a growth at 10 µM [2] of 107% and a growth at 10 µM [3] of 106%. For the same compound, the growth at 10 µM [4] was 1.5%, the growth at 10 µM [5] was 68% and the growth at 10 µM [6] was 110%. It also gave a growth at 10 µM [7] of 90.4%, a growth at 10 µM [8] of 75.4% and a growth at 10 µM [9] of 127%. For the same compound, the growth at 10 µM [10] was 90.6%, the growth at 10 µM [11] was 110% and the growth at 10 µM [12] was 96.8%. For the same compound, the growth at 10 µM [13] was 94.5%, the growth at 10 µM [14] was 99.1% and the growth at 10 µM [15] was 101%. It also gave a growth at 10 µM [16] of 102%, a growth at 10 µM [17] of 122% and a growth at 10 µM [18] of 76%. For the same compound, the growth at 10 µM [19] was 105%, the growth at 10 µM [20] was 105% and the growth at 10 µM [21] was 110%. It also gave a growth at 10 µM [22] of 98.5%, a growth at 10 µM [23] of 65.7% and a growth at 10 µM [24] of 83%. The growth at 10 µM [25] was 97.8%, the growth at 10 µM [26] was 89.4% and the growth at 10 µM [27] was 84.4%. It also gave a growth at 10 µM [28] of 106%, a growth at 10 µM [29] of 100% and a growth at 10 µM [30] of 110%. The growth at 10 µM [31] was 94.2%.
